Data as given in ChEMBL document CHEMBL2021785, “Compounds of Alpinia katsumadai as potential efflux inhibitors in Mycobacterium smegmatis” (2012).
In brackets after ≈: the same amount, converted by molar mass. Activity calls are given as the source filed them. The rule behind the calls is not given here.

Columns and labels:
[1] = tested on: Mycolicibacterium smegmatis; assay: Antibacterial activity against Mycobacterium smegmatis mc2 155 after 72 hrs by MTT assay; assay type: functional; conditions: str. MC2 155, 72 h
Procedure, shortened: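 Broth dilution in Mueller-Hinton broth; compounds dissolved in DMSO, two-fold serial dilutions; inoculum adjusted to McFarland 0.5 and diluted to final 5 × 10^5 cfu/mL; cells pre-grown on Columbia blood agar with 5% horse blood, 37 °C, 72 h. Plates incubated 37 °C for 72 h; MIC read after MTT as lowest concentration inhibiting growth.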

[2] = tested on: Mycolicibacterium smegmatis MC2 155; assay: Inhibition of Multidrug resistance efflux pump in Mycobacterium smegmatis mc2 155 assessed as modulation of EtBr-mediated antibacterial activity measuring ratio of EtBr MIC to EtBr and compound MIC at 64 mg/L after 72 hrs by MTT assay
Procedure, shortened: (§1)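 Checkerboard-type modulation by broth dilution in MHB with DMSO-dissolved modulators: either modulator held constant (half its MIC) with two-fold serially diluted antibiotic/EtBr, or antibiotic fixed with modulator serially diluted. Final inoculum 5 × 10^5 cfu/mL, 37 °C, 72 h, MTT read-out. Modulation factor quantifies shift in antibiotic/EtBr MIC; FICI assesses combination effect.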

[3] = tested on: Mycolicibacterium smegmatis MC2 155; assay: Inhibition of Multidrug resistance efflux pump in Mycobacterium smegmatis mc2 155 assessed as modulation of ciprofloxacin-mediated antibacterial activity measuring ratio of ciprofloxacin MIC to ciprofloxacin and compound MIC at 64 mg/L after 72 hrs by MTT assay; procedure, shortened: as §1
[4] = tested on: Mycolicibacterium smegmatis MC2 155; assay: Inhibition of Multidrug resistance efflux pump in Mycobacterium smegmatis mc2 155 assessed as modulation of ethambutol-mediated antibacterial activity measuring ratio of ethambutol MIC to ethambutol and compound MIC at 64 mg/L after 72 hrs by MTT assay; procedure, shortened: as §1
[5] = tested on: Mycolicibacterium smegmatis MC2 155; assay: Inhibition of Multidrug resistance efflux pump in Mycobacterium smegmatis mc2 155 assessed as modulation of isoniazid-mediated antibacterial activity measuring ratio of isoniazid MIC to isoniazid and compound MIC at 64 mg/L after 72 hrs by MTT assay; procedure, shortened: as §1
[6] = tested on: Mycolicibacterium smegmatis MC2 155; assay: Inhibition of Multidrug resistance efflux pump in Mycobacterium smegmatis mc2 155 assessed as modulation of rifampicin-mediated antibacterial activity measuring ratio of rifampicin MIC to rifampicin and compound MIC at 64 mg/L after 72 hrs by MTT assay; procedure, shortened: as §1
[7] = tested on: Mycolicibacterium smegmatis MC2 155; assay: Inhibition of Multidrug resistance efflux pump in Mycobacterium smegmatis mc2 155 assessed as modulation of EtBr-mediated antibacterial activity measuring fractional inhibitory concentration index at 64 mg/L after 72 hrs by MTT assay; procedure, shortened: as §1
[8] = tested on: Mycolicibacterium smegmatis MC2 155; assay: Inhibition of Multidrug resistance efflux pump in Mycobacterium smegmatis mc2 155 assessed as modulation of rifampicin-mediated antibacterial activity measuring fractional inhibitory concentration index at 64 mg/L after 72 hrs by MTT assay; procedure, shortened: as §1
[9] = tested on: Mycolicibacterium smegmatis MC2 155; assay: Inhibition of Multidrug resistance efflux pump in Mycobacterium smegmatis mc2 155 assessed as EtBr accumulation measuring relative fluorescence at half the MIC measured for 60 mins by spectrophotometry relative to control
Procedure, shortened: (§2)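 Overnight 7H9/ADC culture (37 °C, 100 rpm) centrifuged and resuspended in PBS with 0.05% Tween 80 to OD600 0.4. Cells mixed 1:1 with test solutions containing 0.5 mg/L EtBr and 0.4% glucose, compounds from MIC down to 1/16 MIC. Fluorescence (ex 531/em 590 nm) read every 50 s at 37 °C for 60 min; repeated at least three times.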

[10] = tested on: Mycolicibacterium smegmatis MC2 155; assay: Inhibition of Multidrug resistance efflux pump in Mycobacterium smegmatis mc2 155 assessed as inhibition of EtBr efflux measuring normalized fluorescence at half the MIC measured for 60 mins by spectrophotometry relative to control
[11] = tested on: Mycolicibacterium smegmatis MC2 155; assay: Inhibition of Multidrug resistance efflux pump in Mycobacterium smegmatis mc2 155 assessed as modulation of EtBr-mediated antibacterial activity measuring reduction in MIC at 1/2 of MIC after 72 hrs by MTT assay relative to control; procedure, shortened: as §1
[12] = tested on: Mycolicibacterium smegmatis MC2 155; assay: Inhibition of Multidrug resistance efflux pump in Mycobacterium smegmatis mc2 155 assessed as modulation of rifampicin-mediated antibacterial activity measuring reduction in MIC at 1/2 of MIC after 72 hrs by MTT assay relative to control; procedure, shortened: as §1
[13] = tested on: Mycolicibacterium smegmatis MC2 155; assay: Inhibition of Multidrug resistance efflux pump in Mycobacterium smegmatis mc2 155 assessed as EtBr accumulation measuring relative fluorescence at MIC measured for 60 mins by spectrophotometry relative to control; procedure, shortened: as §2
[14] = tested on: Mycolicibacterium smegmatis MC2 155; assay: Inhibition of Multidrug resistance efflux pump in Mycobacterium smegmatis mc2 155 assessed as EtBr accumulation measuring relative fluorescence at 1/4 of MIC measured for 60 mins by spectrophotometry relative to control; procedure, shortened: as §2
[15] = tested on: Mycolicibacterium smegmatis MC2 155; assay: Inhibition of Multidrug resistance efflux pump in Mycobacterium smegmatis mc2 155 assessed as EtBr accumulation measuring relative fluorescence at lower MIC measured for 60 mins by spectrophotometry relative to control; procedure, shortened: as §2
[16] = tested on: Mycolicibacterium smegmatis MC2 155; assay: Inhibition of Multidrug resistance efflux pump in Mycobacterium smegmatis mc2 155 assessed as EtBr accumulation measuring relative fluorescence at 1/8 of MIC measured for 60 mins by spectrophotometry relative to control; procedure, shortened: as §2
[17] = tested on: Mycolicibacterium smegmatis MC2 155; assay: Inhibition of Multidrug resistance efflux pump in Mycobacterium smegmatis mc2 155 assessed as inhibition of EtBr efflux measuring relative fluorescence at 1/8 of MIC measured for 60 mins by spectrophotometry relative to control
[18] = tested on: Mycolicibacterium smegmatis MC2 155; assay: Inhibition of Multidrug resistance efflux pump in Mycobacterium smegmatis mc2 155 assessed as inhibition of EtBr efflux measuring relative fluorescence at lower MIC measured for 60 mins by spectrophotometry relative to control
[19] = tested on: Mycolicibacterium smegmatis MC2 155; assay: Inhibition of Multidrug resistance efflux pump in Mycobacterium smegmatis mc2 155 assessed as modulation of EtBr-mediated antibacterial activity measuring ratio of EtBr MIC to EtBr and compound MIC at 2 mg/L after 72 hrs by MTT assay; procedure, shortened: as §1
[20] = tested on: Mycolicibacterium smegmatis MC2 155; assay: Inhibition of Multidrug resistance efflux pump in Mycobacterium smegmatis mc2 155 assessed as modulation of isoniazid-mediated antibacterial activity measuring ratio of isoniazid MIC to isoniazid and compound MIC at 2 mg/L after 72 hrs by MTT assay; procedure, shortened: as §1
[21] = tested on: Mycolicibacterium smegmatis MC2 155; assay: Inhibition of Multidrug resistance efflux pump in Mycobacterium smegmatis mc2 155 assessed as modulation of rifampicin-mediated antibacterial activity measuring ratio of rifampicin MIC to rifampicin and compound MIC at 2 mg/L after 72 hrs by MTT assay; procedure, shortened: as §1

COc1ccc(CCN(C)CCCC(C#N)(c2ccc(OC)c(OC)c2)C(C)C)cc1OC (stereo unspecified) [VERAPAMIL]
MIC [1]: 512 µg/mL (≈ 1130 µM)

CO[C@H]1/C=C/O[C@@]2(C)Oc3c(C)c(O)c4c(O)c(c(/C=N/N5CCN(C)CC5)c(O)c4c3C2=O)NC(=O)/C(C)=C\C=C\[C@H](C)[C@H](O)[C@@H](C)[C@@H](O)[C@@H](C)[C@H](OC(C)=O)[C@@H]1C [RIFAMPIN]
MIC [1]: 32 µg/mL (≈ 38.9 µM)

O[C@@H](CCc1ccccc1)C[C@H](O)/C=C/c1ccccc1
MIC [1]: ≥ 128 µg/mL | Ratio [2]: 8 | Ratio [3]: 2 | Ratio [4]: 2 | Ratio [5]: 2 | Ratio [6]: 4 | fractional inhibitory concentration index (FICI) [7]: 0.25 | fractional inhibitory concentration index (FICI) [8]: 0.75 | RFU [9]: 16500 | normalized EtBr fluorescence relative to control [10]: 0.746 | fold change (FC) [11]: 4 | fold change (FC) [12]: 4

N#CC(C#N)=NNc1cccc(Cl)c1 [CARBONYL CYANIDE M-CHLOROPHENYLHYDRAZONE]
MIC [1]: 32 µg/mL (≈ 156 µM)

O=C(/C=C/C=C/c1ccccc1)CCc1ccccc1
MIC [1]: ≥ 128 µg/mL | Ratio [2]: 4 | Ratio [3]: 1 | Ratio [4]: 1 | Ratio [5]: 1 | Ratio [6]: 4 | fractional inhibitory concentration index (FICI) [7]: 0.27 | fractional inhibitory concentration index (FICI) [8]: 0.28 | RFU [9]: 19400 | inhibition [13]: Active | inhibition [14]: Active | inhibition [15]: Dose-dependent effect | inhibition [16]: Active | normalized EtBr fluorescence relative to control [10]: 0.806 | inhibition [17]: Active | inhibition [18]: Dose-dependent effect | fold change (FC) [11]: 4 | fold change (FC) [12]: 4

CCCCC/C=C\C/C=C\CCCCCCCC(=O)O [LINOLEIC ACID]
MIC [1]: 4 µg/mL (≈ 14.3 µM) | Ratio [19]: 2 | Ratio [20]: 1 | Ratio [21]: 2

CCCCCCCCCCCCCCCCCC(=O)O [STEARIC ACID]
MIC [1]: ≥ 128 µg/mL | Ratio [2]: 1 | Ratio [5]: 0.5

NNC(=O)c1ccncc1 [ISONIAZID]
MIC [1]: 4 µg/mL (≈ 29.2 µM)
